Laboratory results reported in ChEMBL document CHEMBL4689842, “EUbOPEN Chemogenomics Library wave 1” (2021).

Tested on: U2OS
Experiment: Multiplex assay against U2OS
Type: toxicity, cell-based
Details: human
Procedure, shortened: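 Live cells carried four stains from seeding: Hoechst33342, BioTracker Green Microtubule Cytoskeleton Dye, MitoTracker Red and Annexin V Alexa Fluor 680. They were imaged on a CQ1 microscope at 37°C and 5% CO2 after compound addition. Using CellPathfinder machine-learning gating, cells were split into Hoechst high-intensity objects or normal cells, normal cells into healthy, pyknosed or fragmented nuclei, and pyknosed cells into mitotic or apoptotic; tubulin, mitochondrial-mass and membrane-permeability phenotypes are per cents of healthy-nucleus cells.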

[1] = 12 h, 1 µM, compound concentration 1 uM, replicate 1
[2] = 12 h, 1 µM, compound concentration 1 uM, replicate 2
[3] = 12 h, 10 µM, compound concentration 10 uM, replicate 1
[4] = 12 h, 10 µM, compound concentration 10 uM, replicate 2
[5] = 24 h, 1 µM, compound concentration 1 uM, replicate 1
[6] = 24 h, 1 µM, compound concentration 1 uM, replicate 2
[7] = 24 h, 10 µM, compound concentration 10 uM, replicate 1
[8] = 24 h, 10 µM, compound concentration 10 uM, replicate 2

SMILES: C=CC(=O)Nc1cccc(Oc2nc(Nc3ccc(N4CCN(C)CC4)cc3OC)ncc2Cl)c1
- Population Apoptotic (%) [1]: 67%
- Population Fragmented Nuclei (%) [1]: 27%
- Population Healthy Nuclei (%) [1]: 36%
- Population Hoechst High Intensity Objects (%) [1]: 8%
- Population Membrane Permeable-Phenotype (%) [1]: 17%
- Population Mitochondria Different-Phenotype (%) [1]: 74%
- Population Mitotic Cells (%) [1]: 32%
- Population Normal (%) [1]: 92%
- Population Pyknosed Nuclei (%) [1]: 36%
- Population Tubulin-Different-Phenotype (%) [1]: 96%
- Total Cell Count [1]: 140
- Population Apoptotic (%) [2]: 73%
- Population Fragmented Nuclei (%) [2]: 32%
- Population Healthy Nuclei (%) [2]: 26%
- Population Hoechst High Intensity Objects (%) [2]: 13%
- Population Membrane Permeable-Phenotype (%) [2]: 19%
- Population Mitochondria Different-Phenotype (%) [2]: 80%
- Population Mitotic Cells (%) [2]: 26%
- Population Normal (%) [2]: 86%
- Population Pyknosed Nuclei (%) [2]: 41%
- Population Tubulin-Different-Phenotype (%) [2]: 100%
- Total Cell Count [2]: 107
- Population Apoptotic (%) [3]: 58%
- Population Fragmented Nuclei (%) [3]: 5%
- Population Healthy Nuclei (%) [3]: 82%
- Population Hoechst High Intensity Objects (%) [3]: 1%
- Population Membrane Permeable-Phenotype (%) [3]: 35%
- Population Mitochondria Different-Phenotype (%) [3]: 7%
- Population Mitotic Cells (%) [3]: 41%
- Population Normal (%) [3]: 98%
- Population Pyknosed Nuclei (%) [3]: 12%
- Population Tubulin-Different-Phenotype (%) [3]: 21%
- Total Cell Count [3]: 152
- Population Apoptotic (%) [4]: 25%
- Population Fragmented Nuclei (%) [4]: 16%
- Population Healthy Nuclei (%) [4]: 79%
- Population Hoechst High Intensity Objects (%) [4]: 13%
- Population Membrane Permeable-Phenotype (%) [4]: 43%
- Population Mitochondria Different-Phenotype (%) [4]: 16%
- Population Mitotic Cells (%) [4]: 75%
- Population Normal (%) [4]: 86%
- Population Pyknosed Nuclei (%) [4]: 4%
- Population Tubulin-Different-Phenotype (%) [4]: 22%
- Total Cell Count [4]: 113
- Population Apoptotic (%) [5]: 91%
- Population Fragmented Nuclei (%) [5]: 21%
- Population Hoechst High Intensity Objects (%) [5]: 12%
- Population Membrane Permeable-Phenotype (%) [5]: 70%
- Population Mitochondria Different-Phenotype (%) [5]: 100%
- Population Mitotic Cells (%) [5]: 8%
- Population Normal (%) [5]: 87%
- Population Pyknosed Nuclei (%) [5]: 61%
- Total Cell Count [5]: 160
- Population Apoptotic (%) [6]: 92%
- Population Fragmented Nuclei (%) [6]: 35%
- Population Healthy Nuclei (%) [6]: 17%
- Population Hoechst High Intensity Objects (%) [6]: 14%
- Population Membrane Permeable-Phenotype (%) [6]: 93%
- Population Mitochondria Different-Phenotype (%) [6]: 93%
- Population Mitotic Cells (%) [6]: 7%
- Population Normal (%) [6]: 85%
- Population Pyknosed Nuclei (%) [6]: 47%
- Population Tubulin-Different-Phenotype (%) [6]: 100%
- Total Cell Count [6]: 131
- Population Apoptotic (%) [7]: 62%
- Population Fragmented Nuclei (%) [7]: 5%
- Population Healthy Nuclei (%) [7]: 89%
- Population Hoechst High Intensity Objects (%) [7]: 3%
- Population Membrane Permeable-Phenotype (%) [7]: 29%
- Population Mitochondria Different-Phenotype (%) [7]: 9%
- Population Mitotic Cells (%) [7]: 37%
- Population Normal (%) [7]: 96%
- Population Pyknosed Nuclei (%) [7]: 5%
- Population Tubulin-Different-Phenotype (%) [7]: 18%
- Total Cell Count [7]: 182
- Population Apoptotic (%) [8]: 66%
- Population Fragmented Nuclei (%) [8]: 10%
- Population Healthy Nuclei (%) [8]: 84%
- Population Hoechst High Intensity Objects (%) [8]: 16%
- Population Membrane Permeable-Phenotype (%) [8]: 27%
- Population Mitochondria Different-Phenotype (%) [8]: 17%
- Population Mitotic Cells (%) [8]: 33%
- Population Normal (%) [8]: 83%
- Population Tubulin-Different-Phenotype (%) [8]: 17%
- Total Cell Count [8]: 120

SMILES: Cc1nc(N2CC[C@H](O)C2)ncc1-c1cc(C(F)(F)F)cc2[nH]ncc12
- Population Apoptotic (%) [1]: 25%
- Population Fragmented Nuclei (%) [1]: 2%
- Population Healthy Nuclei (%) [1]: 93%
- Population Hoechst High Intensity Objects (%) [1]: 3%
- Population Membrane Permeable-Phenotype (%) [1]: 6%
- Population Mitochondria Different-Phenotype (%) [1]: 24%
- Population Mitotic Cells (%) [1]: 75%
- Population Normal (%) [1]: 96%
- Population Pyknosed Nuclei (%) [1]: 4%
- Population Tubulin-Different-Phenotype (%) [1]: 22%
- Total Cell Count [1]: 181
- Population Apoptotic (%) [2]: 14%
- Population Fragmented Nuclei (%) [2]: 4%
- Population Healthy Nuclei (%) [2]: 89%
- Population Hoechst High Intensity Objects (%) [2]: 11%
- Population Membrane Permeable-Phenotype (%) [2]: 5%
- Population Mitochondria Different-Phenotype (%) [2]: 28%
- Population Mitotic Cells (%) [2]: 85%
- Population Normal (%) [2]: 88%
- Population Pyknosed Nuclei (%) [2]: 5%
- Population Tubulin-Different-Phenotype (%) [2]: 19%
- Total Cell Count [2]: 111
- Population Apoptotic (%) [3]: 60%
- Population Fragmented Nuclei (%) [3]: 6%
- Population Healthy Nuclei (%) [3]: 88%
- Population Hoechst High Intensity Objects (%) [3]: 1%
- Population Membrane Permeable-Phenotype (%) [3]: 8%
- Population Mitochondria Different-Phenotype (%) [3]: 22%
- Population Mitotic Cells (%) [3]: 40%
- Population Normal (%) [3]: 98%
- Population Pyknosed Nuclei (%) [3]: 5%
- Population Tubulin-Different-Phenotype (%) [3]: 26%
- Total Cell Count [3]: 158
- Population Apoptotic (%) [4]: 16%
- Population Fragmented Nuclei (%) [4]: 9%
- Population Healthy Nuclei (%) [4]: 84%
- Population Hoechst High Intensity Objects (%) [4]: 12%
- Population Membrane Permeable-Phenotype (%) [4]: 6%
- Population Mitochondria Different-Phenotype (%) [4]: 31%
- Population Mitotic Cells (%) [4]: 83%
- Population Normal (%) [4]: 87%
- Population Pyknosed Nuclei (%) [4]: 6%
- Population Tubulin-Different-Phenotype (%) [4]: 41%
- Total Cell Count [4]: 153
- Population Apoptotic (%) [5]: 27%
- Population Fragmented Nuclei (%) [5]: 1%
- Population Healthy Nuclei (%) [5]: 94%
- Population Hoechst High Intensity Objects (%) [5]: 1%
- Population Membrane Permeable-Phenotype (%) [5]: 7%
- Population Mitochondria Different-Phenotype (%) [5]: 25%
- Population Mitotic Cells (%) [5]: 72%
- Population Normal (%) [5]: 98%
- Population Pyknosed Nuclei (%) [5]: 4%
- Population Tubulin-Different-Phenotype (%) [5]: 24%
- Total Cell Count [5]: 260
- Population Apoptotic (%) [6]: 14%
- Population Fragmented Nuclei (%) [6]: 3%
- Population Healthy Nuclei (%) [6]: 92%
- Population Hoechst High Intensity Objects (%) [6]: 6%
- Population Membrane Permeable-Phenotype (%) [6]: 3%
- Population Mitochondria Different-Phenotype (%) [6]: 24%
- Population Mitotic Cells (%) [6]: 85%
- Population Normal (%) [6]: 93%
- Total Cell Count [6]: 121
- Population Apoptotic (%) [7]: 27%
- Population Fragmented Nuclei (%) [7]: 3%
- Population Healthy Nuclei (%) [7]: 91%
- Population Hoechst High Intensity Objects (%) [7]: 4%
- Population Membrane Permeable-Phenotype (%) [7]: 5%
- Population Mitochondria Different-Phenotype (%) [7]: 12%
- Population Mitotic Cells (%) [7]: 72%
- Population Normal (%) [7]: 95%
- Population Pyknosed Nuclei (%) [7]: 4%
- Population Tubulin-Different-Phenotype (%) [7]: 28%
- Total Cell Count [7]: 173
- Population Apoptotic (%) [8]: 21%
- Population Fragmented Nuclei (%) [8]: 5%
- Population Healthy Nuclei (%) [8]: 81%
- Population Hoechst High Intensity Objects (%) [8]: 9%
- Population Membrane Permeable-Phenotype (%) [8]: 13%
- Population Mitochondria Different-Phenotype (%) [8]: 40%
- Population Mitotic Cells (%) [8]: 78%
- Population Normal (%) [8]: 90%
- Population Pyknosed Nuclei (%) [8]: 12%
- Population Tubulin-Different-Phenotype (%) [8]: 46%
- Total Cell Count [8]: 141

SMILES: C=CC(=O)Nc1ccc2[nH]c(=O)n(C3CCN(Cc4ccc(-c5nc6cc[nH]c(=O)c6cc5-c5ccccc5)cc4)CC3)c2c1 [Borussertib]
- Population Apoptotic (%) [1]: 25%
- Population Fragmented Nuclei (%) [1]: 5%
- Population Healthy Nuclei (%) [1]: 91%
- Population Hoechst High Intensity Objects (%) [1]: 3%
- Population Membrane Permeable-Phenotype (%) [1]: 12%
- Population Mitochondria Different-Phenotype (%) [1]: 35%
- Population Mitotic Cells (%) [1]: 75%
- Population Normal (%) [1]: 96%
- Population Pyknosed Nuclei (%) [1]: 2%
- Population Tubulin-Different-Phenotype (%) [1]: 29%
- Total Cell Count [1]: 158
- Population Apoptotic (%) [2]: 28%
- Population Healthy Nuclei (%) [2]: 87%
- Population Hoechst High Intensity Objects (%) [2]: 14%
- Population Membrane Permeable-Phenotype (%) [2]: 11%
- Population Mitochondria Different-Phenotype (%) [2]: 21%
- Population Mitotic Cells (%) [2]: 71%
- Population Normal (%) [2]: 85%
- Population Pyknosed Nuclei (%) [2]: 6%
- Population Tubulin-Different-Phenotype (%) [2]: 23%
- Total Cell Count [2]: 124
- Population Apoptotic (%) [3]: 54%
- Population Fragmented Nuclei (%) [3]: 2%
- Population Healthy Nuclei (%) [3]: 84%
- Population Hoechst High Intensity Objects (%) [3]: 4%
- Population Membrane Permeable-Phenotype (%) [3]: 24%
- Population Mitochondria Different-Phenotype (%) [3]: 18%
- Population Mitotic Cells (%) [3]: 45%
- Population Normal (%) [3]: 95%
- Population Pyknosed Nuclei (%) [3]: 13%
- Population Tubulin-Different-Phenotype (%) [3]: 38%
- Total Cell Count [3]: 190
- Population Apoptotic (%) [4]: 60%
- Population Fragmented Nuclei (%) [4]: 6%
- Population Healthy Nuclei (%) [4]: 77%
- Population Hoechst High Intensity Objects (%) [4]: 8%
- Population Membrane Permeable-Phenotype (%) [4]: 33%
- Population Mitochondria Different-Phenotype (%) [4]: 28%
- Population Mitotic Cells (%) [4]: 40%
- Population Normal (%) [4]: 91%
- Population Pyknosed Nuclei (%) [4]: 15%
- Population Tubulin-Different-Phenotype (%) [4]: 32%
- Total Cell Count [4]: 104
- Population Apoptotic (%) [5]: 36%
- Population Fragmented Nuclei (%) [5]: 1%
- Population Healthy Nuclei (%) [5]: 93%
- Population Hoechst High Intensity Objects (%) [5]: 2%
- Population Membrane Permeable-Phenotype (%) [5]: 8%
- Population Mitochondria Different-Phenotype (%) [5]: 22%
- Population Mitotic Cells (%) [5]: 63%
- Population Normal (%) [5]: 97%
- Population Pyknosed Nuclei (%) [5]: 5%
- Population Tubulin-Different-Phenotype (%) [5]: 34%
- Total Cell Count [5]: 220
- Population Apoptotic (%) [6]: 37%
- Population Fragmented Nuclei (%) [6]: 9%
- Population Healthy Nuclei (%) [6]: 84%
- Population Hoechst High Intensity Objects (%) [6]: 7%
- Population Membrane Permeable-Phenotype (%) [6]: 10%
- Population Mitochondria Different-Phenotype (%) [6]: 29%
- Population Mitotic Cells (%) [6]: 62%
- Population Normal (%) [6]: 92%
- Population Pyknosed Nuclei (%) [6]: 6%
- Population Tubulin-Different-Phenotype (%) [6]: 28%
- Total Cell Count [6]: 137
- Population Apoptotic (%) [7]: 66%
- Population Fragmented Nuclei (%) [7]: 6%
- Population Healthy Nuclei (%) [7]: 85%
- Population Hoechst High Intensity Objects (%) [7]: 2%
- Population Membrane Permeable-Phenotype (%) [7]: 13%
- Population Mitochondria Different-Phenotype (%) [7]: 19%
- Population Mitotic Cells (%) [7]: 33%
- Population Normal (%) [7]: 97%
- Population Pyknosed Nuclei (%) [7]: 7%
- Population Tubulin-Different-Phenotype (%) [7]: 26%
- Total Cell Count [7]: 238
- Population Apoptotic (%) [8]: 83%
- Population Fragmented Nuclei (%) [8]: 12%
- Population Healthy Nuclei (%) [8]: 76%
- Population Hoechst High Intensity Objects (%) [8]: 13%
- Population Membrane Permeable-Phenotype (%) [8]: 21%
- Population Mitochondria Different-Phenotype (%) [8]: 28%
- Population Mitotic Cells (%) [8]: 16%
- Population Normal (%) [8]: 86%
- Population Pyknosed Nuclei (%) [8]: 11%
- Population Tubulin-Different-Phenotype (%) [8]: 22%
- Total Cell Count [8]: 121
